# Experimental data from the array DNA melting data of Ke et al. (doi:10.1101/2024.01.08.574731).
# How the values were obtained:
# [1] = folding enthalpy; higher = less favourable; fluorescence melt of hairpins on a sequencing array, two-state fit; conditions: sodium 0.088 M
# Outline: (§1)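 On a sequenced MiSeq flow cell, library hairpins with annealed Cy3 and quencher oligos were imaged for Cy3 fluorescence in 2.5 °C steps up to 60 °C, in 50 mM Na-HEPES pH 8.0, 25 mM NaCl. Normalisation used pre-quench Cy3 and control constructs. Bootstrapped two-state fits gave melting temperature and folding enthalpy, combined by inverse variance across four replicates and with fitted temperatures raised by 9.35 °C to match UV melts.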
# [2] = melting temperature; fluorescence melt of hairpins on a sequencing array, two-state fit, raised by 9.35 °C to match UV melts; conditions: sodium 0.088 M
# Outline: as §1
Sequence,folding enthalpy [1],Tm [2]
GACTGCGAAAGCACGTC ((((((....))).))),-15.8 kcal/mol,56.4 °C
GACTGCGGAAACGCAATC ((.((((....)))).)),-15.4 kcal/mol,38 °C
GACTGCGGAAACGTGGTC (((..((....))..))),-32.8 kcal/mol,46.5 °C
GACTGGCGAAAGCCCGTC (((.(((....))).))),-18.9 kcal/mol,49.1 °C
GACTGTGGAAACGTAGTC ((((..(....)..)))),-17.5 kcal/mol,34.8 °C
GACTTAGGAAACCAAGTC (((((.(....).))))),-30.6 kcal/mol,36 °C
GACTTAGGAAACTAAGCC (.(((((....))))).),-21.9 kcal/mol,34.2 °C
GACTTCCGAAAGGATGTC (((.(((....))).))),-40.7 kcal/mol,52.8 °C
GACTTCGGAAACAAAGTC (((((.(....).))))),-25.6 kcal/mol,34 °C
GACTTCGGAAACGGAGTC ((((.((....)).)))),-39 kcal/mol,49.4 °C
GACTTGAAAAAGTC (((((....))))),-26.7 kcal/mol,44.5 °C
GACTTGCGAAAGCAGGTC (((.(((....))).))),-34.6 kcal/mol,60 °C
GACTTGGAAACAAGTC ((((((....)))))),-38.5 kcal/mol,54.2 °C
GACTTGGGAAACTGAGTC ((((..(....)..)))),-32 kcal/mol,33.5 °C
GACTTTACGAAAGTAGTC (((..(((....)))))),-12.9 kcal/mol,33.3 °C
GACTTTCCGAAAGGAGTC (((..(((....)))))),-13 kcal/mol,29.6 °C
GACTTTGAAAAAAGTC ((((((....)))))),-40.6 kcal/mol,48.6 °C
GACTTTGGAAACAAAGCC (.(((((....))))).),-22.4 kcal/mol,39 °C
GAGAAAACGAAAGTTCTC (((..(((....)))))),-19.4 kcal/mol,30.8 °C
GAGAAACCGAAAGGTCTC (((..(((....)))))),-16.8 kcal/mol,34.1 °C
GAGAAACGAAAGTTGCTC (((.(((....))).))),-28 kcal/mol,48.8 °C
GAGAACCCGAAAGGGCTC (((..(((....)))))),-13.9 kcal/mol,34.9 °C
GAGAACCGAAAGGTCTC (((.(((....)))))),-20.6 kcal/mol,48.1 °C

Sequence,folding enthalpy [1],Tm [2]
GAGAACCGAAAGGTGCTC (((.(((....))).))),-34.3 kcal/mol,56.5 °C
GAGAACGAAAGTTACTC ((((((....))).))),-12.4 kcal/mol,31.1 °C
GAGAACGAAAGTTATCTC ((((((....)))..))),-26 kcal/mol,43 °C
GAGAACGAAAGTTCCCTC ((((((....)))..))),-14 kcal/mol,38.9 °C
GAGAACGAAAGTTCCTC ((((((....))).))),-14.2 kcal/mol,42.7 °C
GAGAAGAAATTCTC (((((....))))),-9.49 kcal/mol,28.9 °C
GAGAAGCGAAAGCTACTC (((.(((....))).))),-28.8 kcal/mol,49.9 °C
GAGAATCCGAAAGGACTC (((..(((....)))))),-16 kcal/mol,27.7 °C
GAGACACGAAAGTGACTC (((.(((....))).))),-36 kcal/mol,55.6 °C
GAGACAGAAATGTCTC ((((((....)))))),-34.4 kcal/mol,52.5 °C
GAGACCCGAAAGGGCCTC (((.(((....))).))),-28.8 kcal/mol,58.5 °C
GAGACCGAAAGGTAGCTC ((((((....)))..))),-18.5 kcal/mol,39.6 °C
GAGACCGAAAGGTCGCTC ((((((....)))..))),-14.3 kcal/mol,69.1 °C
GAGACCGAAAGGTTACTC ((((((....)))..))),-12.8 kcal/mol,34.8 °C
GAGACGCGAAAGCGCTC (((.(((....)))))),-14.3 kcal/mol,50 °C
GAGACGGGAAACCGTCTC (((((((....))))))),-28 kcal/mol,69 °C
GAGACTCCGAAAGGACTC (((..(((....)))))),-12.8 kcal/mol,25.6 °C
GAGACTGGAAACAGCCTC (((.(((....))).))),-23.8 kcal/mol,43.3 °C
GAGACTGGAAACAGTCTC (((((((....))))))),-40.3 kcal/mol,64.8 °C
GAGAGAGCGAAAGCTCTC (((..(((....)))))),-9.57 kcal/mol,56.7 °C
GAGAGAGGAAACTCTTTC ((.((((....)))).)),-20.5 kcal/mol,29.9 °C
GAGAGCCGAAAGGCCTC (((.(((....)))))),-15.6 kcal/mol,55.3 °C
GAGAGCGAAAGCTCCTC ((((((....))).))),-10.3 kcal/mol,49 °C

Sequence,folding enthalpy [1],Tm [2]
GAGAGCGAAAGCTTACTC ((((((....)))..))),-12.3 kcal/mol,30.6 °C
GAGAGCGGAAACACTCTC (((((.(....).))))),-28.1 kcal/mol,43 °C
GAGAGCGGAAACGCCCTC (((.(((....))).))),-16.7 kcal/mol,47.2 °C
GAGAGCGGAAACGCTTTC ((.((((....)))).)),-17.3 kcal/mol,46.4 °C
GAGAGCGGAAACGTTCTC ((((.((....)).)))),-34.6 kcal/mol,49.1 °C
GAGAGGCGAAAGCCGCTC (((.(((....))).))),-18.9 kcal/mol,66.1 °C
GAGAGGGGAAACTCTCTC (((((.(....).))))),-26.2 kcal/mol,49.4 °C
GAGAGTGCGAAAGCACTC (((..(((....)))))),-7.98 kcal/mol,64.5 °C
GAGAGTGGAAACACCCTC (((.(((....))).))),-26.8 kcal/mol,36 °C
GAGAGTGGAAACGCTCTC (((((.(....).))))),-36.8 kcal/mol,51.7 °C
GAGATAACGAAAGTTCTC (((..(((....)))))),-20.8 kcal/mol,30.7 °C
GAGATACCGAAAGGTCTC (((..(((....)))))),-15.6 kcal/mol,34.3 °C
GAGATACGAAAGTAACTC (((.(((....))).))),-26 kcal/mol,44.7 °C
GAGATACGAAAGTACTC (((.(((....)))))),-19.9 kcal/mol,36.7 °C
GAGATACGAAAGTAGCTC (((.(((....))).))),-40.8 kcal/mol,57.5 °C
GAGATCCGAAAGGACTC (((.(((....)))))),-18.9 kcal/mol,44.2 °C
GAGATGCGAAAGCACTC (((.(((....)))))),-19.2 kcal/mol,48.4 °C
GAGATGGGAAACCATTTC ((.((((....)))).)),-26.8 kcal/mol,35 °C
GAGATGGGAAACCGTCTC ((((.((....)).)))),-38.2 kcal/mol,49.6 °C
GAGATGGGAAACTATCTC (((((.(....).))))),-32 kcal/mol,40.7 °C
GAGCAAGCGAAAGCTCTC (((..(((....)))))),-11.6 kcal/mol,35.1 °C
GAGCACGAAAGTGACTC ((((((....))).))),-19.5 kcal/mol,47.3 °C
GAGCAGAAATGCTC (((((....))))),-29.8 kcal/mol,53.6 °C

Sequence,folding enthalpy [1],Tm [2]
GAGCAGGGAAACCTACTC (((.(((....))).))),-22.1 kcal/mol,39.5 °C
GAGCATGGAAACATGCCC (.(((((....))))).),-12.8 kcal/mol,44 °C
GAGCATGGAAACGTGCTC (((((.(....).))))),-47.3 kcal/mol,52.9 °C
GAGCCACGAAAGTGACTC (((.(((....))).))),-45.2 kcal/mol,54.5 °C
GAGCCACGAAAGTGCTC (((.(((....)))))),-19.9 kcal/mol,54.2 °C
GAGCCAGCGAAAGCTCTC (((..(((....)))))),-10.3 kcal/mol,34.8 °C
GAGCCAGGAAACTGGCCC (.(((((....))))).),-11.3 kcal/mol,45.8 °C
GAGCCCCCGAAAGGGCTC (((..(((....)))))),-32.3 kcal/mol,65.4 °C
GAGCCCGAAAGGGACTC ((((((....))).))),-22.9 kcal/mol,54.8 °C
GAGCCCGAAAGGGGGCTC ((((((....)))..))),-22.8 kcal/mol,68.6 °C
GAGCCCGCGAAAGCGCTC (((..(((....)))))),-11.2 kcal/mol,39.2 °C
GAGCCCGGAAACGGGTTC ((.((((....)))).)),-27 kcal/mol,56.7 °C
GAGCCGGCGAAAGCCCTC (((..(((....)))))),-8.17 kcal/mol,28.7 °C
GAGCCTGGAAACAGACTC (((.(((....))).))),-31.9 kcal/mol,43.6 °C
GAGCCTGGAAACGGGTTC ((.((.(....).)).)),-27.5 kcal/mol,36.4 °C
GAGCGACCGAAAGGTCTC (((..(((....)))))),-10.2 kcal/mol,33.1 °C
GAGCGCCGAAAGGCTCTC (((.(((....))).))),-21.4 kcal/mol,50.7 °C
GAGCGCGAAAGCGACCTC ((((((....)))..))),-11.8 kcal/mol,46.6 °C
GAGCGCGAAAGCGCCCTC ((((((....)))..))),-7.61 kcal/mol,46.8 °C
GAGCGCGAAAGCGTACTC ((((((....)))..))),-12.1 kcal/mol,44.4 °C
GAGCGGACGAAAGTCCTC (((..(((....)))))),-8.32 kcal/mol,29.9 °C
GAGCGGGCGAAAGCCCTC (((..(((....)))))),-6.71 kcal/mol,25.9 °C
